Data on 16 compounds can be found in ChEMBL document CHEMBL4184090, “Discovery of novel jaspine B analogues as autophagy inducer” (Bioorg Med Chem Lett, 2018).

Structures are written as SMILES. Active and inactive are the calls of the source. No cut-off for these calls is given here. Bounds are passed on as bounds.

Assay [1] has as its system MCF7. The experiment in a line: Antiproliferative activity against human MCF7 cells after 72 hrs by MTT assay. The settings on record: MCF7, 72 h. The format is functional, cell-based. In outline:
(§1)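 MTT proliferation assay; cells exposed to compounds for 72 h. IC50 is the concentration inhibiting tumor cell proliferation by 50%. Means ± SDs of three independent experiments. 5-Fluorouracil used as positive control.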

Assay [2] deals with A549. As to the kind of experiment: Antiproliferative activity against human A549 cells after 72 hrs by MTT assay. The format is functional, cell-based. The settings on record: A549, 72 h. Put shortly: as §1
Assay [3] concerns PC-3. The experiment in a line: Antiproliferative activity against human PC3 cells after 72 hrs by MTT assay. The format is functional, cell-based. The settings on record: PC-3, 72 h. In outline: as §1
Assay [4] deals with B16-F10. As to the kind of experiment: Antiproliferative activity against mouse B16/F10 cells after 72 hrs by MTT assay. The format is functional, cell-based. The settings on record: B16-F10, 72 h. In outline: as §1
Assay [5] has as its system PC-3. As to the kind of experiment: Induction of apoptosis in human PC3 cells assessed as early apoptotic cells at 3 uM after 48 hrs by Annexin V-FITC/propidium iodide staining-based flow cytometric analysis (reference value: 12.4%). The class given is functional.
The subject of assay [6] is PC-3. As to the kind of experiment: Induction of apoptosis in human PC3 cells assessed as viable cells at 2 uM after 48 hrs by Annexin V-FITC/propidium iodide staining-based flow cytometric analysis (reference value: 78.2%). The settings on record: PC-3, 48 h, read-out: Activity. The class given is functional.
Assay [7] concerns PC-3. As to the kind of experiment: Induction of apoptosis in human PC3 cells assessed as late apoptotic cells at 2 uM after 48 hrs by Annexin V-FITC/propidium iodide staining-based flow cytometric analysis (reference value: 9.3%). The class given is functional.
Assay [8] deals with PC-3. As to the kind of experiment: Induction of mitochondrial membrane potential loss in human PC3 cells at 3 uM after 24 hrs by JC-1 staining-based flow cytometric analysis (reference value: 50.5%). The format is functional.
For assay [9], the system named is PC-3. As to the kind of experiment: Induction of apoptosis in human PC3 cells assessed as necrotic cells at 4 uM after 48 hrs by Annexin V-FITC/propidium iodide staining-based flow cytometric analysis (reference value: 0.1%). The format is functional.
Assay [10] has as its system PC-3. As to the kind of experiment: Induction of apoptosis in human PC3 cells assessed as late apoptotic cells at 1 uM after 48 hrs by Annexin V-FITC/propidium iodide staining-based flow cytometric analysis (reference value: 9.3%). The class given is functional.
The test system of assay [11] is PC-3. As to the kind of experiment: Induction of apoptosis in human PC3 cells assessed as viable cells at 3 uM after 48 hrs by Annexin V-FITC/propidium iodide staining-based flow cytometric analysis (reference value: 78.2%). The class given is functional. The note with it: PC-3, 48 h, read-out: Activity.
Assay [12] relates to PC-3. As to the kind of experiment: Induction of autophagy in human PC3 cells assessed as increase in LC3-2 expression level by Western blot analysis. The format is functional, cell-based. In outline:
(§2)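 Western blot of PC-3 lysates for beclin-1, LC3B-I, LC3B-II and P62 after treatment at increasing concentrations.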

The subject of assay [13] is PC-3. The experiment in a line: Induction of apoptosis in human PC3 cells assessed as early apoptotic cells at 4 uM after 48 hrs by Annexin V-FITC/propidium iodide staining-based flow cytometric analysis (reference value: 12.4%). The class given is functional.
Assay [14] has as its system PC-3. As to the kind of experiment: Induction of apoptosis in human PC3 cells assessed as late apoptotic cells at 4 uM after 48 hrs by Annexin V-FITC/propidium iodide staining-based flow cytometric analysis (reference value: 9.3%). The format is functional.
Assay [15] deals with PC-3. As to the kind of experiment: Induction of autophagy in human PC3 cells assessed as decrease in P62 protein level at 1 uM by Western blot analysis. The format is functional, cell-based. Put shortly: as §2
The test system of assay [16] is PC-3. As to the kind of experiment: Induction of autophagy in human PC3 cells assessed as increase LC3-2 accumulation at 4 uM by confocal microscopic analysis. The class given is functional, cell-based. The note with it: TDE = time-dependent effect. Put shortly: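 LC3 immunofluorescence in PC-3 cells imaged by confocal microscopy over time up to 24 h to follow autophagosome formation.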

Assay [17] has as its system PC-3. The experiment in a line: Induction of apoptosis in human PC3 cells assessed as viable cells at 1 uM after 48 hrs by Annexin V-FITC/propidium iodide staining-based flow cytometric analysis (reference value: 78.2%). The class given is functional. The note with it: PC-3, 48 h, read-out: Activity.
For assay [18], the system named is PC-3. As to the kind of experiment: Induction of apoptosis in human PC3 cells assessed as necrotic cells at 1 uM after 48 hrs by Annexin V-FITC/propidium iodide staining-based flow cytometric analysis (reference value: 0.1%). The class given is functional.
Assay [19] relates to PC-3. As to the kind of experiment: Induction of apoptosis in human PC3 cells assessed as viable cells at 4 uM after 48 hrs by Annexin V-FITC/propidium iodide staining-based flow cytometric analysis (reference value: 78.2%). The format is functional. The note with it: PC-3, 48 h, read-out: Activity.
Assay [20] has as its system PC-3. As to the kind of experiment: Induction of apoptosis in human PC3 cells assessed as late apoptotic cells at 3 uM after 48 hrs by Annexin V-FITC/propidium iodide staining-based flow cytometric analysis (reference value: 9.3%). The class given is functional.
The test system of assay [21] is PC-3. The experiment in a line: Cytotoxicity against human PC3 cells assessed as reduction in cell viability at 3 uM after 48 hrs by MTT assay relative to control. The class given is functional. In outline:
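MTT viability read-out in PC-3 cells incubated with a range of concentrations for 48 h; viability expressed relative to untreated control cells.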

Assay [22] concerns PC-3. The experiment in a line: Induction of morphological changes in human PC3 cells at 3 uM by microscopic analysis. The format is functional, cell-based.
For assay [23], the system named is PC-3. The experiment in a line: Induction of mitochondrial membrane potential loss in human PC3 cells at 2 uM after 24 hrs by JC-1 staining-based flow cytometric analysis (reference value: 50.5%). The class given is functional.
Assay [24] deals with PC-3. As to the kind of experiment: Induction of apoptosis in human PC3 cells assessed as necrotic cells at 2 uM after 48 hrs by Annexin V-FITC/propidium iodide staining-based flow cytometric analysis (reference value: 0.1%). The format is functional.
Assay [25] relates to PC-3. The experiment in a line: Induction of mitochondrial membrane potential loss in human PC3 cells at 4 uM after 24 hrs by JC-1 staining-based flow cytometric analysis (reference value: 50.5%). The format is functional.
Assay [26] relates to PC-3. As to the kind of experiment: Induction of apoptosis in human PC3 cells assessed as early apoptotic cells at 1 uM after 48 hrs by Annexin V-FITC/propidium iodide staining-based flow cytometric analysis (reference value: 12.4%). The format is functional.
Assay [27] has as its system PC-3. The experiment in a line: Induction of apoptosis in human PC3 cells assessed as necrotic cells at 3 uM after 48 hrs by Annexin V-FITC/propidium iodide staining-based flow cytometric analysis (reference value: 0.1%). The format is functional.
In assay [28] the test system is PC-3. The experiment in a line: Induction of apoptosis in human PC3 cells assessed as early apoptotic cells at 2 uM after 48 hrs by Annexin V-FITC/propidium iodide staining-based flow cytometric analysis (reference value: 12.4%). The class given is functional.
In assay [29] the test system is PC-3. As to the kind of experiment: Induction of autophagy in human PC3 cells assessed as increase in beclin-1 expression level by Western blot analysis. The class given is functional, cell-based. Put shortly:
as §2

Assay [30] deals with PC-3. The experiment in a line: Induction of mitochondrial membrane potential loss in human PC3 cells at 1 uM after 24 hrs by JC-1 staining-based flow cytometric analysis (reference value: 50.5%). The class given is functional.

With `CCCCCCCNC[C@@H]1OC[C@H](N)[C@@H]1O`, the IC50 in [1] was greater than 128 µM; in assay [2] it was greater than 128 µM; in [3], 22.4 µM; in assay [4] it was greater than 128 µM.
`CCCCCCCCCCCNC[C@@H]1OC[C@H](N)[C@@H]1O`: the IC50 worked out at 6.77 µM in assay [1], 11.1 µM in assay [2], 3.33 µM in assay [3] and 19.3 µM in assay [4].
Consider `CCCCCCCCNC[C@@H]1OC[C@H](N)[C@H]1O`, for which the IC50 is greater than 128 µM in [1], 71.8 µM in [2], 13 µM in [3] and greater than 128 µM in [4].
As to `CCCCCCCCCNC[C@@H]1OC[C@H](N)[C@H]1O`, the IC50 in assay [1] was 60.3 µM; in assay [2], greater than 128 µM; in [3], 7.65 µM; in assay [4], greater than 128 µM.
In the case of `CCCCCCCCNC[C@@H]1OC[C@H](N)[C@@H]1O`, the half-inhibitory concentration (IC50) in assay [1] was 96.6 µM; in assay [2], greater than 128 µM; in assay [3] it was 13.8 µM; in assay [4] it was greater than 128 µM.
For `CCCCCCCCCCCNC[C@@H]1OC[C@H](N)[C@H]1O`, the IC50 in assay [1] came out at 13.1 µM; in [2], 9.65 µM; in assay [3], 10 µM; in assay [4] it was 88.8 µM.
For `CCCCCCCCCNC[C@@H]1OC[C@H](N)[C@@H]1O`, the concentration for half-maximal inhibition (IC50) in assay [1] amounted to 12.5 µM; in assay [2], 22.1 µM; in [3], 2.03 µM; in assay [4] it was 55.2 µM.
The corresponding values for `CCCCCCCCCCNC[C@@H]1OC[C@H](N)[C@H]1O` are 42.7 µM, greater than 128 µM, greater than 128 µM and greater than 128 µM.
For the compound `CCCCCCCCCCCCNC[C@@H]1OC[C@H](N)[C@@H]1O`, the Activity is 3% in [5]; 9.6% in assay [7]; 88.2% in assay [8]; 0.2% in assay [9]; 8% in assay [10]; “Dose-dependent effect” in [12]. Besides, the Activity was 9.3% in [13]; 81.9% in [14]; “Tde” in [16]; 0.2% in assay [18]; 15.7% in assay [20]; 56% in assay [21]. Moreover, the Activity in [23] was found to be 78.6%; in [24], 0.3%; in assay [25] it was 93%; in assay [26], 2.6%; in assay [27] it was 0.6%; in assay [28], 2.3%. In addition, the Activity result in assay [29] was “Dose-dependent effect”; in assay [30] it was 69.1%. For the same compound, the viability at 2 µM in assay [6] was 87.7%. Also, the IC50 was 1.8 µM in assay [1], 5.87 µM in [2], 0.85 µM in assay [3] and 10.7 µM in assay [4]. For the same compound, the viability at 3 µM in [11] stood at 80.8%. Also, the result in assay [15] and in assay [22] was Active. Moreover, in assay [17], the viability at 1 µM is 89.2%. Besides, in assay [19], the viability at 4 µM was determined as 8.5%.
As for `CCCCCCCCCCCCNC[C@@H]1OC[C@H](N)[C@H]1O`, the IC50 in assay [1] was found to be 12.6 µM; in assay [2], 41.1 µM; in assay [3], 2.38 µM; in assay [4], 58.1 µM.
In the case of `CCCCCCCCCCNC[C@@H]1OC[C@H](N)[C@@H]1O`, the IC50 worked out at 34.2 µM in assay [1], 47.8 µM in assay [2], 11.9 µM in assay [3] and 29.6 µM in assay [4].
For `CCCCCCCCCCCCCCNC[C@@H]1OC[C@H](N)[C@@H]1O`, in that order: 0.72 µM, 2.85 µM, 1.2 µM and 14.3 µM.
The corresponding values for `CCCCCCCNC[C@@H]1OC[C@H](N)[C@H]1O` are greater than 128 µM, greater than 128 µM, greater than 128 µM and greater than 128 µM.
The corresponding values for `O=c1[nH]cc(F)c(=O)[nH]1` [FLUOROURACIL] are 6.11 µM, 0.43 µM, 0.53 µM and 6.29 µM.
Consider `CCCCCCCCCCCCCC[C@@H]1OC[C@H](N)[C@@H]1O` [PACHASTRISSAMINE], for which the IC50 in assay [1] came to 2.33 µM; in [2] it was 1.87 µM; in assay [3] it was 0.7 µM; in assay [4] it was 0.5 µM.
For `CCCCCCCCCCCCCCNC[C@@H]1OC[C@H](N)[C@H]1O`, in that order: 8.83 µM, 19.9 µM, 1.99 µM and 64.2 µM.
